According to ChEMBL document CHEMBL1157476, “A novel class of cycloalkano[b]pyridines as potent and orally active opioid receptor-like 1 antagonists with minimal binding affinity to the hERG K+ channel” (J Med Chem, 2008):
One block for each compound: values may come before it. The source made the active and inactive calls. No cut-off for these calls is given here.

Tests used:
[1] = molecular target: Voltage-gated inwardly rectifying potassium channel KCNH2 (Homo sapiens, UniProt Q12809)
physchem [2] = settings: buffer, pH 7.4
Nociceptin receptor [3] = molecular target: T1, Nociceptin receptor (Homo sapiens, UniProt P41146); experiment: Displacement of [125I][Tyr14]nociceptin from human ORL1 expressed in CHO cells; type: cell-based
Nociceptin receptor [4] = molecular target: T1, Nociceptin receptor; experiment: Antagonist activity at human ORL1 expressed in CHO cells assessed as effect on nociceptin-induced GTPgammaS binding; type: functional, cell-based
[5] = Bioavailability in Sprague-Dawley rat at 3 mg/kg, iv; type: ADME, organism-based; settings: in vivo, po, in the assay text read “po” for “iv”
Summary of the method: (§1)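 Fasted Sprague-Dawley rats (n = 3) dosed orally as a solution in water (10 or 3 mg/kg), with matching intravenous arms at 3 or 0.65 mg/kg; F from oral versus IV exposure.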

[6] = Half life in Sprague-Dawley rat at 0.65 mg/kg, iv; type: ADME, organism-based; set-up: dose 0.65 mg/kg, route intravenous; settings: in vivo
Summary of the method: (§2)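 Fasted Sprague-Dawley rats (n = 3) given an intravenous solution in water at 3 or 0.65 mg/kg; plasma pharmacokinetic parameters from the IV arm.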

Mus musculus [7] = experiment: Reversal of ORL agonist-induced locomotor activity in CD1 mouse at 10 mg/kg, po after 60 mins; type: functional
Summary of the method: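 Mice (n = 6) dosed orally at 10 mg/kg, then given an ORL1 agonist. Locomotor activity counted over 60 min against vehicle control and agonist-only groups. Result expressed as % reversal of the agonist-induced reduction in locomotion.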

Canis familiaris [8] = experiment: Cardiovascular activity in anesthetized dog assessed as corrected QT interval at 2 mg/kg, iv dosed for 10 mins measured after 20 mins relative to baseline; type: functional, Canis lupus familiaris
Summary of the method: (§3)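 Isoflurane-anesthetized dogs (n = 1 or 3) given cumulative iv doses as saline solutions, each infused over 10 min; 2 and 7 mg/kg doses given 20 min after the prior administration. QTc measured at 0, 10 and 20 min after dosing, expressed as percent change from baseline for each dog. Peak plasma levels taken after each dose.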

[9] = Metabolic stability in cryopreserved human hepatocyte after 30 mins; type: ADME, cell-based; settings: cryopreserved human hepatocytes, read-out: Stability
Summary of the method: (§4)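 Compound incubated 30 min with rat hepatocytes or cryopreserved human hepatocytes; percent parent remaining reported; rat as mean of duplicates, human as mean of three experiments.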

[10] = Bioavailability in Beagle dog at 3 mg/kg, po; settings: in vivo
physchem [11] = experiment: physchem
[12] = Plasma clearance in Beagle dog at 1 mg/kg, iv; type: ADME, organism-based, Canis lupus familiaris; set-up: dose 1 mg/kg, route intravenous
Summary of the method: (§5)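 Fasted Beagle dogs (n = 3) given 1 mg/kg intravenously; plasma pharmacokinetic parameters derived from the IV arm.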

[13] = Volume of distribution at steady state in Beagle dog at 1 mg/kg, iv; type: ADME, organism-based, Canis lupus familiaris; set-up: dose 1 mg/kg, route intravenous; settings: in vivo, read-out: Vdss
Summary of the method: as §5

Canis familiaris [14] = experiment: Cardiovascular activity in anesthetized dog assessed as corrected QT interval at 7 mg/kg, iv dosed for 10 mins measured after 20 mins relative to baseline; type: functional, Canis lupus familiaris
Summary of the method: as §3

[15] = molecular target: Delta-type opioid receptor (Homo sapiens, UniProt P41143); experiment: Displacement of [3H][D-Ala2,D-Leu5]enkephalin from human cloned delta opioid receptor expressed in CHO cells; type: cell-based
Summary of the method: (§6)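 Radioligand displacement from CHO cells stably expressing cloned human receptors: [3H]diprenorphin for mu, [3H]U-69593 for kappa, [3H][D-Ala2,D-Leu5]enkephalin for delta; IC50; three independent determinations, each in duplicate.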

[16] = AUC (0 to infinity) in Beagle dog at 1 mg/kg, iv; type: ADME, organism-based, Canis lupus familiaris; set-up: time infinity, dose 1 mg/kg, route intravenous; settings: plasma
Summary of the method: as §5

in vivo [17] = settings: dog, plasma, iv, 7 mg/kg
Brain = experiment: Drug level in rat brain at 10 mg/kg, po after 1 hrs; type: ADME, organism-based; set-up: dose 10 mg/kg, route oral; settings: in vivo
Summary of the method: (§7)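 Oral dose 10 mg/kg; plasma and brain collected 1 h after administration and drug concentrations measured, n = 3 per group.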

[18] = molecular target: Kappa-type opioid receptor (Homo sapiens, UniProt P41145); experiment: Displacement of [3H]U69593 from human cloned kappa opioid receptor expressed in CHO cells; type: cell-based
Summary of the method: as §6

Canis familiaris [19] = experiment: Cardiovascular activity in anesthetized dog assessed as corrected QT interval at 1 mg/kg, iv dosed for 10 mins measured after 20 mins relative to baseline; type: functional, Canis lupus familiaris
Summary of the method: as §3

[20] = Volume of distribution at steady state in Sprague-Dawley rat at 0.65 mg/kg, iv; type: ADME, organism-based; set-up: dose 0.65 mg/kg, route intravenous; settings: in vivo, read-out: Vdss
Summary of the method: as §2

[21] = Plasma concentration in rat at 10 mg/kg, po after 1 hrs; type: ADME, organism-based; set-up: dose 10 mg/kg, route oral
Summary of the method: as §7

Rattus norvegicus = experiment: AUC (0 to infinity) in Sprague-Dawley rat at 0.65 mg/kg, iv; type: ADME, organism-based, Plasma; set-up: time infinity, dose 0.65 mg/kg, route intravenous; settings: in vivo
Summary of the method: (§8)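 Fasted Sprague-Dawley rats (n = 3) received a single intravenous dose. Plasma exposure was expressed as AUC from zero to infinity, in µM·h. The same study also yielded clearance, half-life and steady-state volume of distribution, with oral dosing run in parallel.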

[22] = Metabolic stability in rat hepatocyte after 30 mins; type: ADME, cell-based; settings: rat hepatocytes, read-out: Stability
Summary of the method: as §4

Plasma = settings: dog, in vivo, iv, 1 mg/kg, 20 min
in vivo [23] = settings: dog, plasma, iv, 1 mg/kg
[24] = Plasma clearance in Sprague-Dawley rat at 0.65 mg/kg, iv; type: ADME, organism-based; set-up: dose 0.65 mg/kg, route intravenous
Summary of the method: as §2

[25] = Half life in Beagle dog at 1 mg/kg, iv; type: ADME, organism-based, Canis lupus familiaris; set-up: dose 1 mg/kg, route intravenous; settings: in vivo
Summary of the method: as §5

Mu-type opioid receptor = Mu-type opioid receptor (Homo sapiens, UniProt P35372); experiment: Displacement of [3H]diprenorphin from human cloned mu opioid receptor expressed in CHO cells; type: cell-based
Summary of the method: as §6

in vivo [26] = settings: dog, plasma, iv, 2 mg/kg
[27] = Volume of distribution at steady state in Sprague-Dawley rat at 3 mg/kg, iv; type: ADME, organism-based; set-up: dose 3 mg/kg, route intravenous; settings: in vivo, read-out: Vdss
Summary of the method: as §2

[28] = Half life in Sprague-Dawley rat at 3 mg/kg, iv; type: ADME, organism-based; set-up: dose 3 mg/kg, route intravenous; settings: in vivo
Summary of the method: as §2

[29] = Bioavailability in Sprague-Dawley rat at 10 mg/kg, iv; type: ADME, organism-based; settings: in vivo, po, in the assay text read “po” for “iv”
Summary of the method: as §1

[30] = Plasma clearance in Sprague-Dawley rat at 3 mg/kg, iv; type: ADME, organism-based; set-up: dose 3 mg/kg, route intravenous
Summary of the method: as §2

[31] = AUC (0 to infinity) in Sprague-Dawley rat at 3 mg/kg, iv; type: ADME, organism-based; set-up: time infinity, dose 3 mg/kg, route intravenous; settings: plasma
Summary of the method: as §8

Mus musculus [32] = experiment: Inhibition of ORL1 agonist-induced hypolocomotion in mouse at 3 mg/kg, sc; type: functional, organism-based; set-up: dose 3 mg/kg

Voltage-gated inwardly rectifying potassium channel KCNH2, sequence (Q12809 whole entry): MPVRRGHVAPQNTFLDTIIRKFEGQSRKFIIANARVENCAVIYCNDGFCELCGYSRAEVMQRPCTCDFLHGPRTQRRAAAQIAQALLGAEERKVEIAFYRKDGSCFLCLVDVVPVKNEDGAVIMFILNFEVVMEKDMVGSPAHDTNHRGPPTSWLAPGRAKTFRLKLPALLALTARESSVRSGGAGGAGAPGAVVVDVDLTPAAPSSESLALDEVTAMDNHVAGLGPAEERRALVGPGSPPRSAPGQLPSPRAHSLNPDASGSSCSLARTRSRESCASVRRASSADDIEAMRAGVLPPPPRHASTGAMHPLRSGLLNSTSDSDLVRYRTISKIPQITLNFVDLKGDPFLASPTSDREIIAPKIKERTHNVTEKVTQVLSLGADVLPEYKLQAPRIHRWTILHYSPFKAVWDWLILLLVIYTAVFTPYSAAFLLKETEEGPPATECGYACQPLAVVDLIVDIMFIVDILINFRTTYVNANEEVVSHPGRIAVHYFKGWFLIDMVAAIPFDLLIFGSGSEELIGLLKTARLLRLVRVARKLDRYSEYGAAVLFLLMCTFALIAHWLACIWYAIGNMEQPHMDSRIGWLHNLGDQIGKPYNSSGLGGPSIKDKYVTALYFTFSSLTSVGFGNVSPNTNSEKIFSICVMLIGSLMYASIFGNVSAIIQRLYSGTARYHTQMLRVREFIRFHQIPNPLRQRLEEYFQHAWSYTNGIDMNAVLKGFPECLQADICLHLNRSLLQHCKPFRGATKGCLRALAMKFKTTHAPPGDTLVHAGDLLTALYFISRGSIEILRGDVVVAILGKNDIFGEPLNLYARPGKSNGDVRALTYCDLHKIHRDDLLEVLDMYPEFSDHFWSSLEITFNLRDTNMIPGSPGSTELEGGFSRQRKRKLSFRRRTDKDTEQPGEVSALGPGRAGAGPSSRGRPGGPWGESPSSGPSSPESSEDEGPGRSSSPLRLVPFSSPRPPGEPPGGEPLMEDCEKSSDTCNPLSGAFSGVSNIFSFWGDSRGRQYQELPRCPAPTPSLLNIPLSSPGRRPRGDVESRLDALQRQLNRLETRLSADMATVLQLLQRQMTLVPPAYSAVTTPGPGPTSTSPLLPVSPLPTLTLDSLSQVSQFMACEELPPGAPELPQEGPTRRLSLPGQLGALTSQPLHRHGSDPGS
T1 sequence (P41146 whole entry): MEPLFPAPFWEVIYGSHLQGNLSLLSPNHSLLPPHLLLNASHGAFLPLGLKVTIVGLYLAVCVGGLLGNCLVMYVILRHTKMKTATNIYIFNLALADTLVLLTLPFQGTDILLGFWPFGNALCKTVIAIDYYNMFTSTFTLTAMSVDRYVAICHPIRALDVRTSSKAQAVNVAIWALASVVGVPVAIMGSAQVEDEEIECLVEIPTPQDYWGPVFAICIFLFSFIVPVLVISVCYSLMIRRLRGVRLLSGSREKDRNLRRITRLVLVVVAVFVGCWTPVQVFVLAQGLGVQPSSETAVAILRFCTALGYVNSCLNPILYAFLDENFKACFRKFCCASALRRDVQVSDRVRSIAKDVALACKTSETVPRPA
Delta-type opioid receptor, sequence (P41143 whole entry): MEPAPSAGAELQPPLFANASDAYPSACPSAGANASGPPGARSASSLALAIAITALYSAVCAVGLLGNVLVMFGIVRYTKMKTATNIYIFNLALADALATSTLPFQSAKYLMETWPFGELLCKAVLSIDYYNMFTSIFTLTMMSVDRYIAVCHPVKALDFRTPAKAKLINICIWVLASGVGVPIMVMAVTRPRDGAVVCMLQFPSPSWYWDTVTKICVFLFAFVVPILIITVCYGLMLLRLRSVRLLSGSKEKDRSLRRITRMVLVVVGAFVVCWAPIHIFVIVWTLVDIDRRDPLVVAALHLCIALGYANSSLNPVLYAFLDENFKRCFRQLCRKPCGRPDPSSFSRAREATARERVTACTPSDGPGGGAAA
Kappa-type opioid receptor, sequence (P41145 whole entry): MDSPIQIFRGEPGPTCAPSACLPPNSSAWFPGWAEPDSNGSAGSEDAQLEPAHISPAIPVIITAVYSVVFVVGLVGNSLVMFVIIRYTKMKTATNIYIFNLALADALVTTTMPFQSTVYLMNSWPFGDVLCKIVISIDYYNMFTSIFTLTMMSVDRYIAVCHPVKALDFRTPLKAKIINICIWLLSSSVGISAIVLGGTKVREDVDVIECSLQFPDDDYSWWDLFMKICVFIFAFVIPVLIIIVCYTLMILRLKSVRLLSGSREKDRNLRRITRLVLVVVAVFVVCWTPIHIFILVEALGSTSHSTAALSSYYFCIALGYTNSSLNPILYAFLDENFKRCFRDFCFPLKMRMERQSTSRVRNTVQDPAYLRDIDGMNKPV
Mu-type opioid receptor, sequence (P35372 whole entry): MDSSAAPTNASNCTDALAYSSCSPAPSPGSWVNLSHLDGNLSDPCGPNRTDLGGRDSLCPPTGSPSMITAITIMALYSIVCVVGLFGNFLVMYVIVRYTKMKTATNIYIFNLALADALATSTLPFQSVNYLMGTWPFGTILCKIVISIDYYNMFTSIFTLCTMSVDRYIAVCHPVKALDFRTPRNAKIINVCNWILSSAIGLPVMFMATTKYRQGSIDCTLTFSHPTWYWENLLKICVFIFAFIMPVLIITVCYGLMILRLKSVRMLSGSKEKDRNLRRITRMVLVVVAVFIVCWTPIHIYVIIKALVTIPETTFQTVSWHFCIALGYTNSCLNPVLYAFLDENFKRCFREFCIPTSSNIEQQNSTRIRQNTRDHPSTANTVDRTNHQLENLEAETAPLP

logD (physchem [2]): 2
Ki (Nociceptin receptor [3]): 11 nM
Structure (SMILES): Cc1ccccc1C1CCN(C[C@@H]2Cc3cccnc3[C@@H](O)C2)CC1
IC50 [1]: > 50000 nM

logD (physchem [2]): 2.9
Ki (Nociceptin receptor [3]): 17 nM
Structure (SMILES): Cc1ccccc1C1CCN(C[C@@H]2CCc3cccnc3C(C)(O)C2)CC1 (stereo in doubt; form 2)

IC50 (Nociceptin receptor [4]): 1.6 nM
logD (physchem [2]): > 4
Ki (Nociceptin receptor [3]): 0.47 nM
Structure (SMILES): O[C@H]1C[C@H](CN2CCC(c3c(Cl)cccc3Cl)CC2)CCc2cccnc21
IC50 [1]: 940 nM

IC50 (Nociceptin receptor [4]): 27 nM
Ki (Nociceptin receptor [3]): 1.1 nM
Structure (SMILES): O[C@H]1C[C@H](CN2CCC(c3ccccc3Cl)CC2)CCc2cccnc21
IC50 [1]: 1500 nM

logD (physchem [2]): 1.3
Ki (Nociceptin receptor [3]): 49 nM
Structure (SMILES): Cc1ccccc1C1CCN(C[C@@H]2CCc3cccnc3C(=O)C2)CC1

logD (physchem [2]): 3.1
Ki (Nociceptin receptor [3]): 25 nM
Structure (SMILES): Cc1ccccc1C1CCN(C[C@@H]2CCc3cccnc3C3(C2)OCCO3)CC1

logD (physchem [2]): 1.9
Ki (Nociceptin receptor [3]): 21 nM
Structure (SMILES): Cc1cc(F)ccc1[C@H]1CCN(C[C@@H]2Cc3cccnc3[C@@H](O)C2)C[C@@H]1O

Ki (Nociceptin receptor [3]): 24 nM
Structure (SMILES): Cc1ccccc1C1CCN(C[C@@H]2CCc3cccnc3C(C)(O)C2)CC1 (stereo in doubt; form 1)

IC50 (Nociceptin receptor [4]): 5.7 nM
logD (physchem [2]): 3
Ki (Nociceptin receptor [3]): 3.5 nM
Structure (SMILES): Cc1ccccc1[C@@H]1CCN(C[C@@H]2CCc3cccnc3[C@@H](O)C2)C[C@H]1C

IC50 (Nociceptin receptor [4]): 5 nM
Ki (Nociceptin receptor [3]): 4.4 nM
Structure (SMILES): O[C@H]1C[C@H](CN2CC[C@H](c3ccc(F)cc3Cl)[C@@H](O)C2)CCc2cccnc21

More lines, now with the values behind:

Structure (SMILES): Cc1ccccc1[C@H]1CCN(C[C@@H]2Cc3cccnc3[C@@H](O)C2)C[C@@H]1O
IC50 [1]: > 50000 nM
Ki (Nociceptin receptor [3]): 51 nM

Structure (SMILES): O[C@H]1C[C@H](CN2CC[C@H](c3ccc(F)cc3Cl)[C@@H](O)C2)Cc2cccnc21
bioavailability [5]: 13%
half-life [6]: 1.2 h
Activity (Mus musculus [7]): 89%
Activity (Canis familiaris [8]): 0.9%
remaining at 0.5 h [9]: 93%
bioavailability [10]: 39%
pKa (physchem [11]): 7.4
clearance [12]: 19 mL/min/kg
Vd [13]: 10.6 L/kg
Activity (Canis familiaris [14]): 2%
IC50 [15]: > 10000 nM
AUC(0-inf) [16]: 2 µM·h
concentration at 20 min (in vivo [17]): 29.8 µM
Drug uptake (Brain): 0.172 nmol/g
IC50 [18]: > 10000 nM
Activity (Canis familiaris [19]): 1.1%
Vd [20]: 3.9 L/kg
concentration at 1 h [21]: 0.03 µM
AUC (Rattus norvegicus): 0.59 µM·h
remaining at 0.5 h [22]: 30%
logD (physchem [2]): 2.3
PPB (Plasma): 57%
concentration at 20 min (in vivo [23]): 3.48 µM
clearance [24]: 47 mL/min/kg
half-life [25]: 13.5 h
IC50 (Mu-type opioid receptor): > 10000 nM
concentration at 20 min (in vivo [26]): 8.3 µM

Structure (SMILES): Cc1ccccc1[C@@H]1CCN(C[C@@H]2CCc3cccnc3[C@@H](O)C2)C[C@H]1O
Activity (Canis familiaris [8]): 0.2%
remaining at 0.5 h [9]: 62%
pKa (physchem [11]): 7.8
Activity (Canis familiaris [14]): 2%
concentration at 20 min (in vivo [17]): 17.9 µM
Vd [27]: 6.3 L/kg
half-life [28]: 0.9 h
Activity (Canis familiaris [19]): 0.2%
remaining at 0.5 h [22]: 6%
bioavailability [29]: 11%
logD (physchem [2]): 2.2
clearance [30]: 91 mL/min/kg
PPB (Plasma): 62%
concentration at 20 min (in vivo [23]): 2.26 µM
AUC(0-inf) [31]: 1.6 µM·h
concentration at 20 min (in vivo [26]): 4.9 µM

Structure (SMILES): O[C@H]1C[C@H](CN2CCC(c3ccccc3)CC2)CCc2cccnc21
IC50 [1]: 11000 nM
Ki (Nociceptin receptor [3]): 30 nM

Structure (SMILES): Cc1ccccc1C1CCN(C[C@@H]2CCc3c(C)cccc3[C@@H](O)C2)CC1 (relative stereo)
Activity (Mus musculus [32]): inactive

Structure (SMILES): Cc1ccccc1[C@@H]1CCN(C[C@@H]2CCc3cccnc3[C@@H](O)C2)C[C@H]1CO
Activity (Canis familiaris [8]): 0.1%
Activity (Canis familiaris [14]): 11.3%
Activity (Canis familiaris [19]): -0.1%
